Data on 20 molecules can be found in ChEMBL document CHEMBL1157809, “Bioactive norditerpenoids from the soft coral Sinularia gyrosa” (Bioorg Med Chem, 2010).

≈ marks a conversion by molar mass, not a printed value. Calls of active or inactive are those of the source. No cut-off for these calls is given here. Where only a bound is given, the exact number is not on record here.

For one test, the system named is A549. The test can be described thus: Cytotoxicity against human A549 cells by MTT assay. It is filed as functional. As to conditions: read-out: ED50 (the source's name). The procedure, abridged: (§1)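 Modified MTT colorimetric assay on P-388 mouse lymphocytic leukemia, HT-29 and A549 tumor cells; read-out ED50. Mithramycin as positive control.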
On the technique in general: Formazan colour is commonly taken as a measure of viable cells.

The test system of test [1] is RAW264.7. The test can be described thus: Antiinflammatory activity in mouse RAW264.7 cells assessed as inhibition of LPS-induced iNOS expression at 10 uM by immunoblot analysis.
A further test concerns P388. As to the kind of experiment: Cytotoxicity against mouse P388 cells by MTT assay. It counts as functional. The conditions noted are these: read-out: ED50 (the source's name). The procedure, abridged:
as §1

The next test concerns Human betaherpesvirus 5. The test can be described thus: Antiviral activity against HCMV infected in HEL cells assessed as inhibition of virus-induced cytopathic effect after 7 days. It counts as functional, organism-based. As to conditions: Human betaherpesvirus 5, HEL, 168 h; for EC50: read-out: ED50 (the source's name). The procedure, abridged:
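Confluent human embryonic lung (HEL) cells preincubated 1 h with or without various compound concentrations, then infected with HCMV at 1000 pfu per well. IC50 taken as concentration reducing virus-induced cytopathic effect by 50% after seven days versus untreated control.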

Test [2] relates to RAW264.7. As to the kind of experiment: Antiinflammatory activity in mouse RAW264.7 cells assessed as inhibition of LPS-induced COX2 expression at 10 uM by immunoblot analysis. It is filed as functional. The procedure, abridged:
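Murine RAW 264.7 macrophages cultured in DMEM with 10% heat-inactivated FBS at 37 °C, 5% CO2. Cells were stimulated with LPS with or without compound. COX-2 protein was measured by immunoblot, with β-actin as housekeeping reference, and expressed as % of LPS-stimulated control cells. Statistics: one-way ANOVA, Student–Newman–Keuls post hoc test, P<0.05.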
A general note: In western blotting, separated proteins are transferred to a membrane and probed.

The subject of another test is HT-29. The test can be described thus: Cytotoxicity against human HT-29 cells by MTT assay. The conditions noted are these: read-out: ED50 (the source's name). It counts as functional. The procedure, abridged:
as §1

Broadly, the inhibition is the percentage by which the read-out fell short of the control. The IC50 is the concentration needed to halve the response being measured. For the molecule `C=C(C)[C@H]1C/C=C2/C(=O)O[C@H](C[C@@]3(C)CC(=O)[C@@H](CC(=O)C1)O3)[C@H]2O`, the EC50 in the test with A549, in the test on P388 and with HT-29 was more than 20 µg/mL throughout. For the same molecule, in the test with RAW264.7 [1], the inhibition at 10 µM stood at 10.2%. Moreover, the IC50 in the test on Human betaherpesvirus 5 worked out at 1.9 µg/mL (≈ 5.45 µM). In addition, in the test on RAW264.7 [2], the result was inactive.

On to `C=C(C)[C@@H]1CC(=O)[C@H]2[C@H](C1)[C@@H]1C(=O)O[C@@H]3C[C@@]4(C)O[C@@H]2C(=O)[C@@H]4[C@H]13`, for which the EC50 in the test with A549 is more than 20 µg/mL; in the test on P388, more than 20 µg/mL; with Human betaherpesvirus 5 it was more than 50 µg/mL; in the test on HT-29, more than 20 µg/mL.

Take `O=C(/C=C/c1ccc(O)c(O)c1)OCCc1ccccc1` [CAFFEIC ACID PHENETHYL ESTER]: the inhibition at 10 µM in the test on RAW264.7 [1] turned out to be 1.5%.

Take `C=C(C)[C@H]1CCC2=C[C@H](C[C@@]3(C)CC(=O)[C@@H](CC(=O)C1)O3)OC2=O` [GYROSANOLIDE E]: the EC50 in the test with A549 is more than 20 µg/mL; in the test on P388 it was more than 20 µg/mL; in the test on Human betaherpesvirus 5, more than 50 µg/mL; in the test with HT-29, more than 20 µg/mL.

Consider `C=C(C)[C@H]1C/C=C2/C(=O)O[C@H](C[C@@]3(C)CC(=O)[C@H](CC(=O)C1)O3)[C@H]2O`, for which the EC50 in the test on A549 was more than 20 µg/mL; in the test on P388 it was more than 20 µg/mL; with Human betaherpesvirus 5, more than 50 µg/mL; in the test on HT-29, more than 20 µg/mL. Further, in the test with RAW264.7 [1], the inhibition at 10 µM was found to be 17.4%. Besides, the result with RAW264.7 [2] was inactive.

With `C=C(C)[C@H]1CCC2=C[C@@H](C[C@@]3(C)CC(=O)[C@@H](CC(=O)C1)O3)OC2=O`, the EC50 was more than 20 µg/mL with A549, more than 20 µg/mL in the test on P388, more than 50 µg/mL in the test with Human betaherpesvirus 5 and more than 20 µg/mL with HT-29.

Turning to `C=C(C)[C@H]1C/C=C(/C(=O)OC)CC(=O)C[C@@]2(C)CC(=O)[C@H](CC(=O)C1)O2`, the EC50 with A549 was more than 20 µg/mL; in the test on P388 it was more than 20 µg/mL; with Human betaherpesvirus 5 it was more than 50 µg/mL; in the test on HT-29, more than 20 µg/mL.

As to `C=C(C)[C@H]1CC[C@]23O[C@H]2[C@@H](C[C@@]2(C)CC(=O)[C@@H](CC(=O)C1)O2)OC3=O`, the EC50 in the test on A549 was more than 20 µg/mL; in the test on P388, more than 20 µg/mL; in the test with Human betaherpesvirus 5 it was more than 50 µg/mL; in the test with HT-29, more than 20 µg/mL. The inhibition at 10 µM with RAW264.7 [1] was found to be 47.2%. Further, the outcome with RAW264.7 [2] was inactive.

Regarding `C=C(C)[C@@H]1CC(=O)CC2=C(C1)[C@@H]1C(=O)O[C@@H]3CC(C)=C(C2=O)[C@H]13` [YONAROLIDE], the EC50 in the test with A549 is more than 20 µg/mL; in the test on P388, more than 20 µg/mL; with Human betaherpesvirus 5 it was more than 50 µg/mL; with HT-29, more than 20 µg/mL.

Consider `C=C(C)[C@H]1CCC2=C[C@@H](C/C(C)=C/C(=O)[C@H](O)CC(=O)C1)OC2=O` [GYROSANOLIDE D], for which the EC50 in the test on A549 was more than 20 µg/mL; with P388 it was more than 20 µg/mL; in the test with Human betaherpesvirus 5 it was more than 50 µg/mL; in the test on HT-29 it was more than 20 µg/mL.

Regarding `C=C(C)[C@@H]1CC(=O)C[C@@H]2O[C@](C)(CC2=O)C[C@@H]2C=C(C(=O)O2)[C@@H](O)C1` [GYROSANOLIDE F], the EC50 with A549 was more than 20 µg/mL; with P388, more than 20 µg/mL; in the test with Human betaherpesvirus 5, more than 50 µg/mL; in the test on HT-29, more than 20 µg/mL.

With `C=C(C)[C@H]1C/C=C2/C(=O)O[C@H](C/C(C)=C/C(=O)[C@@H](O)CC(=O)C1)[C@H]2O` [GYROSANOLIDE A], the EC50 in the test on A549 was more than 20 µg/mL; with P388, more than 20 µg/mL; with Human betaherpesvirus 5, more than 50 µg/mL; in the test with HT-29 it was more than 20 µg/mL. Further, the inhibition at 10 µM in the test with RAW264.7 [1] is 55.2%. In addition, the result with RAW264.7 [2] was inactive.

For `C=C(C)[C@H]1C/C=C2/C(=O)O[C@H](C/C(C)=C\C(=O)[C@@H](O)CC(=O)C1)[C@H]2O` [GYROSANOLIDE B], the EC50 in the test with A549 is more than 20 µg/mL; in the test on P388, more than 20 µg/mL; in the test with Human betaherpesvirus 5, more than 50 µg/mL; in the test with HT-29, more than 20 µg/mL. Also, the inhibition at 10 µM in the test with RAW264.7 [1] is 18.6%. In addition, in the test with RAW264.7 [2], the outcome was inactive.

With `C=C(C)[C@H]1C/C=C2/C(=O)O[C@H](C/C(C)=C/C(=O)[C@H](OC)CC(=O)C1)[C@H]2O` [GYROSANOLIDE C], the EC50 in the test on A549 was more than 20 µg/mL; with P388, more than 20 µg/mL; with Human betaherpesvirus 5 it was more than 50 µg/mL; in the test on HT-29 it was more than 20 µg/mL. In the test on RAW264.7 [1], the inhibition at 10 µM was determined as 10.6%. Besides, the result in the test on RAW264.7 [2] was inactive.

Take `C=C(C)[C@H]1CCC2=C[C@@H](C[C@@]3(C)CC(=O)[C@H](CC(=O)C1)O3)OC2=O`: the EC50 was more than 20 µg/mL in the test on A549, more than 20 µg/mL with P388, more than 50 µg/mL with Human betaherpesvirus 5 and more than 20 µg/mL in the test with HT-29.

Turning to `C=C(C)[C@@H]1CC(=O)C[C@H]2O[C@](C)(CC2=O)C[C@@H](O)[C@@H]2O[C@]2(C(=O)OC)[C@@H](O)C1` [GYROSANIN A], the EC50 was more than 20 µg/mL in the test on A549, 3.6 µg/mL (≈ 9.08 µM) in the test with P388, more than 50 µg/mL in the test on Human betaherpesvirus 5 and more than 20 µg/mL in the test with HT-29. In addition, the inhibition at 10 µM in the test on RAW264.7 [1] worked out at 66.9%. Also, the outcome in the test on RAW264.7 [2] was inactive.

Regarding `C=C(C)[C@@H]1CC(=O)CC2=C(C1)[C@@H]1C(=O)O[C@@H]3C[C@](C)(O)[C@H](C2=O)[C@H]13` [SCABROLIDE A], the EC50 was more than 20 µg/mL in the test with A549, more than 20 µg/mL in the test with P388, more than 50 µg/mL with Human betaherpesvirus 5 and more than 20 µg/mL with HT-29.

With `CO[C@H](C(=O)[C@@H](O)[C@@H](C)O)[C@@H]1Cc2cc3cc(O[C@H]4C[C@@H](O[C@@H]5C[C@@H](O)[C@H](O)[C@@H](C)O5)[C@H](O)[C@@H](C)O4)c(C)c(O)c3c(O)c2C(=O)[C@H]1O[C@H]1C[C@@H](O[C@@H]2C[C@@H](O)[C@@H](O[C@@H]3C[C@](C)(O)[C@H](O)[C@@H](C)O3)[C@@H](C)O2)[C@H](O)[C@@H](C)O1` [PLICAMYCIN], the EC50 with A549 stood at 0.07 µg/mL (≈ 0.0645 µM); in the test on P388, 0.06 µg/mL (≈ 0.0553 µM); with HT-29, 0.08 µg/mL (≈ 0.0737 µM).

As to `C=C(C)[C@@H]1CC(=O)C[C@]23O[C@]4(C)C[C@H]5OC(=O)[C@H]([C@H]5[C@H]4C2=O)[C@H]3C1`, the EC50 was more than 20 µg/mL in the test on A549, more than 20 µg/mL with P388, more than 50 µg/mL with Human betaherpesvirus 5 and more than 20 µg/mL in the test with HT-29.

On to `C=C(C)[C@@H]1CC(=O)C[C@H]2O[C@](C)(CC2=O)C[C@H]2OC(=O)[C@@]3(O[C@H]23)[C@@H](O)C1`, for which the EC50 in the test on A549 was more than 20 µg/mL; in the test on P388 it was more than 20 µg/mL; in the test on Human betaherpesvirus 5 it was more than 50 µg/mL; in the test with HT-29, more than 20 µg/mL. Besides, in the test with RAW264.7 [1], the inhibition at 10 µM turned out to be 56.3%. In addition, in the test on RAW264.7 [2], the result was inactive.
